The values below come from ChEMBL document CHEMBL3576775 (Eur J Med Chem, 2015).

Structures are written as SMILES. The source made the active and inactive calls. The rule behind the calls is not given here.

Series [1] relates to Mus musculus. Nature of the series: Acute toxicity against Swiss albino mouse assessed as histological changes in liver at 5 to 300 mg, po measured after 14 days. The series is classed as organism-based. Conditions: in vivo, 336 h. Summed up:
(§1)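 Oral single doses of 5 mg, 50 mg and 300 mg to mice in three groups of three. Observed continuously for 4 h for signs of toxicity, then at regular intervals over the first 24 h and once daily for 14 days. Animals sacrificed at day 14; histology of liver, kidney and heart.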

In series [2] the test system is Mus musculus. The experiment in a line: Anti-hyperalgesic activity against Swiss albino mouse assessed as reduction in paw lickings at 5 mg/kg, ip administered 30 mins prior to capsaicin injection and 30 mins after 10 ug substance-P injection. Format: functional, organism-based. Summed up:
(§2)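 Mice (5 per group, 7 groups), all treatments i.p. Misoprostol (200 μg) or substance P (10 μg) given 30 min before test compound (5 mg Kg⁻¹); capsaicin (20 μL) injected into right hind paw plantar surface 30 min later. Controls received normal saline. Paw lickings counted over 10 min after capsaicin.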

Series [3] has as its target T1, Prostaglandin G/H synthase 2 (Homo sapiens) (UniProt P35354).
T1 sequence (whole entry): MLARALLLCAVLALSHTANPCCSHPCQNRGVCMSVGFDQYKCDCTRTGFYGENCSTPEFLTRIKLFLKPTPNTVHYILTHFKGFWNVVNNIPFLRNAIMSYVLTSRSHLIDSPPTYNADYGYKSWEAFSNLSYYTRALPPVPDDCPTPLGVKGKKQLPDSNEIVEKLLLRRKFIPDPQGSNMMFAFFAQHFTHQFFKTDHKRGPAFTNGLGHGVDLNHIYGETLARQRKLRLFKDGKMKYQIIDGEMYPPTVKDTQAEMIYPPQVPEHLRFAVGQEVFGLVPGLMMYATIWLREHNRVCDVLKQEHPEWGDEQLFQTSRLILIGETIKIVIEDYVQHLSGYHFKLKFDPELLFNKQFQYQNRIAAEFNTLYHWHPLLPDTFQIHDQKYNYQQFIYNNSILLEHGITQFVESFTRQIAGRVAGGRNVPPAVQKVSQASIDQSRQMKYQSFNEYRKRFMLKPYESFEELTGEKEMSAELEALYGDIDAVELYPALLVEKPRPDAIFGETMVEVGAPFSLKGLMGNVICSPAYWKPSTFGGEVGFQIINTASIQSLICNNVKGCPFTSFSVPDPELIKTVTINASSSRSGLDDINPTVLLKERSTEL

Series [4] has as its system Mus musculus. Nature of the series: Anti-inflammatory activity against Swiss albino mouse assessed as reduction in paw thickness at 5 mg/kg, ip administered 30 mins prior to dextran injection measured after 4 hrs by vernier calliper analysis relative to control. Format: functional. A digest of the protocol:
(§3)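 Swiss albino mice, 5 per group. […] Paw thickness measured by vernier calipers at 1, 2, 3, 4, 6 and 24 h. Reduction expressed relative to control; mean ± SEM.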

Series [5] deals with Mus musculus. Nature of the series: Acute toxicity against Swiss albino mouse assessed as histological changes in kidney at 5 to 300 mg, po measured after 14 days. Format: organism-based. Conditions: in vivo, 336 h. A digest of the protocol:
as §1

The test system of series [6] is Mus musculus. Nature of the series: Anti-inflammatory activity against Swiss albino mouse assessed as reduction in paw thickness at 10 mg/kg, ip administered 30 mins prior to dextran injection measured after 4 hrs by vernier calliper analysis relative to control. Format: functional. Summed up: as §3
Series [7] has as its system Mus musculus. The experiment in a line: Anti-hyperalgesic activity against Swiss albino mouse assessed as reduction in paw lickings at 5 mg/kg, ip administered 30 mins prior to capsaicin injection and 30 mins after 200 ug misoprostol injection. Format: functional, organism-based. Summed up: as §2
Series [8] deals with Mus musculus. Nature of the series: Acute toxicity against Swiss albino mouse assessed as lesser inflammatory cells and decreased area of necrosis in stomach at 5 to 300 mg, po measured after 14 days. The series is classed as organism-based. Particulars: in vivo, 336 h.
The subject of series [9] is Mus musculus. The experiment in a line: Anti-hyperalgesic activity against Swiss albino mouse assessed as reduction in paw lickings at 5 mg/kg, ip administered 30 mins prior to capsaicin injection relative to control. Format: functional.
The subject of series [10] is Mus musculus. The experiment in a line: Acute toxicity against Swiss albino mouse assessed as histological changes in heart at 5 to 300 mg, po measured after 14 days. Format: organism-based. Conditions: in vivo, 336 h. Summed up: as §1
Series [11] can be described thus: Inhibition of soyabean 5-LOX using arachidonic acid as substrate by microplate scanning spectrophotometer analysis. More on the design: species or system Glycine max. A digest of the protocol:
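Soybean lipoxygenase in assay buffer was mixed with compound (DMSO solutions at 0.01 to 100 μM, 1:10 into enzyme solution). Reaction started with arachidonic acid; plate shaken 5 min, chromogen added, shaken 5 min, read at 490 nm. Blanks and positive controls included. Duplicates, deviation <5%, averaged; percent inhibition calculated from activity.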

Series [12] concerns Glycine max. Nature of the series: Competitive inhibition of soyabean 5-LOX using arachidonic acid as substrate by double reciprocal plot analysis. Summed up:
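Arachidonic acid in HEPES:DMSO (1:1) at 2 mM, added in 5 μL increments (50 μM final each) to fixed enzyme. Change in substrate absorbance at maxima plotted double-reciprocally, without inhibitor and with 10 μM or 20 μM inhibitor; intersection of the extrapolated lines indicates inhibition type.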

Series [13] deals with T2, Prostaglandin G/H synthase 1 (Ovis aries, UniProt P05979).
T2 sequence (P05979 whole entry): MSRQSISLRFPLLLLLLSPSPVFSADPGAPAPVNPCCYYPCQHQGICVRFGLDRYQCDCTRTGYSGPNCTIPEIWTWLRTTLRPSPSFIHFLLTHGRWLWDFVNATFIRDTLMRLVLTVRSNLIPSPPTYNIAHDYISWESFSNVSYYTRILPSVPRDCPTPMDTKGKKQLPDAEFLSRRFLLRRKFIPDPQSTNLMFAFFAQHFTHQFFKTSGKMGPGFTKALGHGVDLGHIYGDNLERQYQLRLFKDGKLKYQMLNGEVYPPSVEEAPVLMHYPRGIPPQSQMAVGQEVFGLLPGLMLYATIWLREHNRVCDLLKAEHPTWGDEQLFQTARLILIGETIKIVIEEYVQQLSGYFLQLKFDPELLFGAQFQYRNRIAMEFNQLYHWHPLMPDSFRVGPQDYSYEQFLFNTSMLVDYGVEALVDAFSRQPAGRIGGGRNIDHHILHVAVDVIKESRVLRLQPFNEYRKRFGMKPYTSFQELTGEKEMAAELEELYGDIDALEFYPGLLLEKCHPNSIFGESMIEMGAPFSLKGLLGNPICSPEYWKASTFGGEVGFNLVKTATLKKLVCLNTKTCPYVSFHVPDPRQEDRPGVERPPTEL
Nature of the series: Inhibition of ovine COX-1 assessed as PGF2alpha formation using arachidonic acid as substrate pretreated with compound for 20 mins prior to substrate addition by spectrophotometric analysis.

Series [14] relates to Glycine max.
Series [15] in a line: Competitive inhibition of soyabean 5-LOX by UV-Visible spectrophotometry. On the set-up: species or system Glycine max.
For series [16], the target named is T3, Prostaglandin G/H synthase 2 (Homo sapiens, UniProt P35354).
T3 sequence (P35354 whole entry): T1 sequence (whole entry)
The experiment in a line: Competitive inhibition of human recombinant COX-2 by UV-Visible spectrophotometry. Summed up:
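Double reciprocal plot from UV-vis absorbance change at the maximum. Arachidonic acid in HEPES:DMSO (1:1) added in 5 µl increments (each giving 50 µM final) to a fixed enzyme concentration. Repeated with inhibitor at fixed 10 µM and 20 µM. Type of inhibition taken from where the extrapolated trails meet; also from IC50 versus Ki comparison.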

`Cc1ccc(S(=O)(=O)n2cc(C(=O)C(=O)N[C@@H](Cc3c[nH]c4ccccc34)C(=O)NCC(=O)O)c3ccccc32)cc1`: the Activity result in the series with Mus musculus [1], in the series with Mus musculus [5], in the series with Mus musculus [8] and in the series with Mus musculus [10] was “Non-toxic” in each case. In the series with Mus musculus [2], the inhibition entry is “inactive”. Besides, the Ka was 3.29 ×10⁵ /M in series [3] and 3.36 ×10⁶ /M in the series on Glycine max [14]. Moreover, the figures for the inhibition in vivo at 5 mg/kg in the series on Mus musculus [4] and in the series with Mus musculus [9] were 47% and 96%, respectively. In the series with Mus musculus [6], the inhibition in vivo (in general, the percentage by which the read-out fell short of the control) at 10 mg/kg worked out at 49%. For the same compound, the inhibition result with Mus musculus [7] and in the series with Glycine max [12] was “Active” in each case. Besides, the concentration for half-maximal inhibition (IC50) (in general, the concentration at which inhibition is half-maximal) in [11] worked out at 2 nM; in series [13] it was 2210 nM. Moreover, the results for the Ki in [15] and in series [16] were 42 nM and 109 nM, respectively.
